Sampled rows, rich in hits. Any-hit rate of the full collection: about 2.2%.
PKD1 kinase inh: blocks activity of human protein kinase D1. PKD1 kinase fluorescence polarization assay. AID 797. hit rate 0.056% among 200,000. inhibition, % (concentration not given with the values). Q15139; in the data active = inhibition above about 50%
p97 ATPase inh: inhibitors of human p97 ATPase. AID 1481. recombinant p97 ATPase, Kinase-Glo ATP luminescence, 3 h. hit rate 0.42% among 220,000. P55072. inhibition, % at 8 µM; in the data active = inhibition above about 15%;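 note: 0% = DMSO vehicle and 100% = wells lacking enzyme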
Target sequence (P55072 whole entry, looked up): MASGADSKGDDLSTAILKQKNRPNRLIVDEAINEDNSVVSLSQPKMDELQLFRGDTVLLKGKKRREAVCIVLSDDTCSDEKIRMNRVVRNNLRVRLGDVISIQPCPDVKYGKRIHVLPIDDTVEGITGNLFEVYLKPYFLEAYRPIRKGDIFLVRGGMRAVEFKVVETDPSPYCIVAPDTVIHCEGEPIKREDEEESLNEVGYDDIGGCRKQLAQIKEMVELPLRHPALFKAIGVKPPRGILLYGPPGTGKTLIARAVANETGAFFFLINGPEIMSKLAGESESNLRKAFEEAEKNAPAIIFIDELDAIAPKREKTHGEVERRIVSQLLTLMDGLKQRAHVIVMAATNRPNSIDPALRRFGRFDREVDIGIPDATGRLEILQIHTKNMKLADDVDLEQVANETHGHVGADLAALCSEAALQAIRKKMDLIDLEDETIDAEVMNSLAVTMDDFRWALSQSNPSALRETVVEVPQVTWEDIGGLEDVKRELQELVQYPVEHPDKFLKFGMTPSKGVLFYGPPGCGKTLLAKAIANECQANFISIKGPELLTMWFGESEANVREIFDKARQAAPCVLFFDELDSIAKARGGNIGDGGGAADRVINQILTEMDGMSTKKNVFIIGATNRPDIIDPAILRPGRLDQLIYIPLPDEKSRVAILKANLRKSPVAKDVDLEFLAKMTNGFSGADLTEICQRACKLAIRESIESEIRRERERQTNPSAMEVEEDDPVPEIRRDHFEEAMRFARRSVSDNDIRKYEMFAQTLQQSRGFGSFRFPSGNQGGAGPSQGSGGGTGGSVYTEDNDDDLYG
Redox H2O2 prof: compounds producing H2O2 with reducing agent – biochemical, NIH compound library profiling, artefact control for MLSCN library redox annotation, primary screen | hit rate 0.03% among 200,000 | DTT-dependent redox cycling H2O2, phenol red/HRP absorbance; 100% = 100 µM peroxide control, 0% = buffer | activation, % at 10 µM;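 active = activation of at least 50% relative to the plate's high and low controls in the primary single-dose screen; inactive = activation below 50%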;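 note: compound incubated with DTT at 0.8 mM final as the reducing agent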
Wee1 degr inh: inhibitors of human Wee1 degradation | HeLa Luc-Wee1K328M stability, luciferase luminescence; 100% = proteasome inhibitor MG132 effect | P30291 | reporter increase, % at 5 µM | hit rate 1.2% among 220,000 | AID 1321;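 active = activation above the mean of all tested compounds plus 3 SD, set per screening run, cut at about 8.8% in these data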;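 note: cells exposed to compound for 20 h before luminescence read; 0% = DMSO alone and 100% = MG132 at 30 µM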
Arbovirus inh: blocks arbovirus infection. arbovirus infection cell-based antiviral screen. inhibition, % at 10 µM. hit rate 0.37% among 200,000; in the data active = inhibition above about 30%
RBBP9 inh: inhibitors of human serine hydrolase RBBP9. O75884. recombinant RBBP9, FP-Rh probe fluorescence polarization. inhibition, % at 7.94 µM. hit rate 0.2% among 220,000. AID 1515;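 active = inhibition above the campaign mean of all tested compounds plus 3 SD, cut at about 14% in these data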;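 note: plate controls were DMSO wells with RBBP9 for no effect and wells lacking RBBP9 protein for full effect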
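Material: RBBP9 protein. Amount: RBBP9 at 2.5 µM in dispensed solution, before mixing. Schedule: 30 min then 45 min, 25 °C. Medium: Tris buffer pH 8.0, NaCl, Pluronic. Measured by: fluorescence polarization. Measure: percent inhibition from mP, scaled between DMSO and no-protein wells. Replication: one well per compound.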
* hit, by the source's call.

O=C(Cc1c(Cl)cccc1Cl)NC1=NCCS1 was read as PKD1 kinase inh -1, p97 ATPase inh 3, Redox H2O2 prof 0, Wee1 degr inh -3, Arbovirus inh 27 and RBBP9 inh -1.
Screening O=C(CCn1c(=S)oc2ccccc21)NCCC1=CCCCC1 returned p97 ATPase inh 0, Wee1 degr inh 11* and RBBP9 inh 11.
Screening O=c1[nH]c2ccc(S(=O)(=O)N3CCCCC3)cc2o1 returned PKD1 kinase inh -7, p97 ATPase inh 4, Redox H2O2 prof 1, Wee1 degr inh -1, Arbovirus inh 3 and RBBP9 inh -6.
O=C1c2ccccc2C(=O)N1c1ccc(S(=O)(=O)N2CCN(c3ccccc3)CC2)cc1 was read as PKD1 kinase inh -1, p97 ATPase inh -1, Redox H2O2 prof 0, Wee1 degr inh 9.4*, Arbovirus inh -7 and RBBP9 inh -9.
For CCOC(=O)c1c(C)[nH]c(C)c1C(=O)CN1C(=O)NC(CC(C)C)C1=O (stereo unspecified) the results were PKD1 kinase inh 9, p97 ATPase inh 0, Redox H2O2 prof 2, Wee1 degr inh 9.4*, Arbovirus inh 3 and RBBP9 inh -1.
Screening CCn1nnnc1-c1ccc(OC)c(S(=O)(=O)NCCc2ccccc2)c1 returned PKD1 kinase inh -7, p97 ATPase inh 4, Redox H2O2 prof 0, Wee1 degr inh 0, Arbovirus inh 5 and RBBP9 inh -1.
Screening CCCCN(C)CCC(=O)Nc1ccc(F)c(F)c1 returned PKD1 kinase inh -6, p97 ATPase inh 3, Redox H2O2 prof 0, Wee1 degr inh 2, Arbovirus inh -3 and RBBP9 inh 0.
For CC1(/[N+]([O-])=C\c2ccccc2F)CCCCC1=O (stereo unspecified) the results were p97 ATPase inh -3, Wee1 degr inh -2 and RBBP9 inh -2.
Screening CCCCCOC(=O)CSc1nnc(-c2cc(OC)c(OC)c(OC)c2)o1 returned PKD1 kinase inh 11, p97 ATPase inh -9, Redox H2O2 prof 0, Wee1 degr inh 9.0*, Arbovirus inh 3 and RBBP9 inh -4.
O=C(O)c1cnc(-c2ccccc2)nc1Sc1ccc(Cl)cc1 was read as PKD1 kinase inh -3, p97 ATPase inh -1, Redox H2O2 prof -6, Wee1 degr inh -2, Arbovirus inh 66* and RBBP9 inh -11.
CCOC(=O)c1cnc(SC)nc1N was read as PKD1 kinase inh -3, p97 ATPase inh -2, Redox H2O2 prof -7, Wee1 degr inh 0, Arbovirus inh 0 and RBBP9 inh -4.
Screening Cc1[nH][nH]c(=O)c1C(c1c(C)[nH][nH]c1=O)c1cn(C)c2ccccc12 returned PKD1 kinase inh 5, p97 ATPase inh 6, Redox H2O2 prof 0, Wee1 degr inh -1, Arbovirus inh -6 and RBBP9 inh -1.
CCN(CC)S(=O)(=O)c1cc(C(=O)NC2CCCCC2)ccc1C was read as PKD1 kinase inh 5, p97 ATPase inh 1, Redox H2O2 prof -1, Wee1 degr inh 5, Arbovirus inh -3 and RBBP9 inh -4.
Screening Cc1ccc(NS(=O)(=O)N(C)C)cc1 returned PKD1 kinase inh 0, p97 ATPase inh 0, Redox H2O2 prof 1, Wee1 degr inh 9.8*, Arbovirus inh -4 and RBBP9 inh -1.
For Cc1cc(-c2ccccc2)c(C#N)c(SCC(N)=O)n1 the results were PKD1 kinase inh -3, p97 ATPase inh -2, Redox H2O2 prof 0, Wee1 degr inh 9.7*, Arbovirus inh -3 and RBBP9 inh 1.
`CC(C)Oc1ccc(CNC2CCOC(C)(C)C2)cc1` (stereo unspecified) gave PKD1 kinase inh 4, p97 ATPase inh 0, Redox H2O2 prof 0, Wee1 degr inh 5, Arbovirus inh -12 and RBBP9 inh -6.
Screening COc1ccc(-c2n[nH]c(C)c2-c2cnn(-c3ccccc3)c2)c(O)c1 returned PKD1 kinase inh 6, p97 ATPase inh 2, Redox H2O2 prof 0, Wee1 degr inh 0, Arbovirus inh 38* and RBBP9 inh -5.
Screening O=C(COc1ccccc1[N+](=O)[O-])N/N=C/c1ccc(O)c([N+](=O)[O-])c1 returned PKD1 kinase inh -1, p97 ATPase inh 8, Redox H2O2 prof -1, Wee1 degr inh -3, Arbovirus inh -21 and RBBP9 inh -6.
For FC(F)(F)c1ccc(Oc2ccccc2Cl)nc1 the results were PKD1 kinase inh -6, p97 ATPase inh -2, Redox H2O2 prof 0, Wee1 degr inh 0, Arbovirus inh 0 and RBBP9 inh -5.
CCOC(=O)c1sc(NC(=O)CCCn2nc([N+](=O)[O-])cc2C)c(C(=O)OCC)c1C was read as PKD1 kinase inh -8, p97 ATPase inh 10, Redox H2O2 prof -1, Wee1 degr inh -1, Arbovirus inh 7 and RBBP9 inh -1.
For O=C(CN1C(=O)C2C3c4ccccc4C(c4ccccc43)C2C1=O)Nc1cccc(C(=O)O)c1 (stereo unspecified) the results were PKD1 kinase inh 6, p97 ATPase inh 1, Redox H2O2 prof 0, Wee1 degr inh 1, Arbovirus inh 22 and RBBP9 inh -2.
O=C(Nc1nc2ccc(S(=O)(=O)N3CCCC3)cc2s1)C1CCCCC1 was read as PKD1 kinase inh -7, p97 ATPase inh 1, Redox H2O2 prof -4, Wee1 degr inh 11*, Arbovirus inh -17 and RBBP9 inh -9.
`CCOc1cc(NC(=S)NCCCN2CCOCC2)c(OCC)cc1NC(=O)c1ccccc1` gave PKD1 kinase inh 7, p97 ATPase inh 3, Redox H2O2 prof 1, Wee1 degr inh 1, Arbovirus inh 1 and RBBP9 inh 9.
`CNCC(O)CN(c1ccccc1)c1ccccc1` (stereo unspecified) gave PKD1 kinase inh 6, p97 ATPase inh -3, Redox H2O2 prof -1, Wee1 degr inh 9.7*, Arbovirus inh 6 and RBBP9 inh -1.
For CCS(=O)(=O)N1CCC(C(=O)NCCCOC)CC1 the results were PKD1 kinase inh 12, p97 ATPase inh -3, Redox H2O2 prof -1, Wee1 degr inh 10*, Arbovirus inh 3 and RBBP9 inh -10.
Screening O=C(Nc1ccc(CN2CCS(=O)(=O)CC2)cc1)c1ccc(F)cc1 returned p97 ATPase inh 11, Wee1 degr inh 9.7* and RBBP9 inh -9.
For O=C(CN1CCN(Cc2ccccc2)CC1)N/N=C/c1cccs1 the results were p97 ATPase inh -3, Wee1 degr inh 3 and RBBP9 inh -5.
Screening COc1cccc(NC(=O)C(=S)NC2CCCCC2)c1 returned PKD1 kinase inh 1, p97 ATPase inh 1, Redox H2O2 prof 0, Wee1 degr inh 9.7*, Arbovirus inh 6 and RBBP9 inh 1.
